From PubChem
CHOP inhibitor: CHOP inhibition in unfolded protein response; hit rate 3.8% among 220,000; AID 2732; CHO-K1 CHOP-promoter luciferase, tunicamycin-induced, 15-18 h; inhibition, % at 10 µM;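 active means compounds that reduced the stress-induced luciferase reporter signal by more than about 70% of percent inhibition, limit read from the data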;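 further: 0% = tunicamycin plus vehicle and 100% = wells without tunicamycin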
MT stabilizer: microtubule stabilization, imaging screen. HeLa tubulin immunostaining HCS, 24 h; share of cells brighter than vehicle mean+2SD. % tubulin-high responders, % at 10 µM. hit rate 0.83% among 200,000;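 active means plate Z-score above 3 for both tubulin-high and condensed-nucleus cell shares, with cell loss under 80%, at 10 µM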;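 further: anti alpha tubulin signal scored within the nucleus-defined area of each cell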
Autophagy mod: modulators of autophagy; MEF GFP-LC3 puncta imaging; test concentration mostly 10 µM; calls only at 10 µM (by protocol); hit rate 0.98% among 190,000;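 active means percentage of spot-positive cells more than 3 SD above its plate mean, without a fluorescence outlier flag or 80% toxicity; inconclusive means no clear call, values can overlap the other calls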;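 further: spot-positive cell cutoff set from DMSO-treated cells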
L major viab: reduces viability of Leishmania major promastigotes | inhibition, % at 10 µM | AID 1063 | resazurin fluorescence viability | hit rate 9% among 200,000; in the data active means inhibition above about 50%;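 further: promastigotes grown with compound for 44 hours at 28 °C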
Dynein cargo inh: dynein cargo transport inhibition; hit rate 0.47% among 220,000; 3617.4 mouse cells, GR-EGFP nuclear translocation imaging; test concentration mostly 20 µM; stimulated with dexamethasone, 1 µM; stronger effect = lower value; AID 1381; z-score, hits read low;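 active means plate z-score of nuclear minus cytoplasmic receptor signal below a set negative limit, without overly bright fluorescence or cell loss, cut at about -3.5 in these data, passing the limit was not always enough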;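 further: z-score of nuclear minus cytoplasmic ring GR-EGFP intensity difference per well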
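Buffer or medium – tet-free medium with charcoal-stripped serum · Signal – automated 10x imaging of fixed Hoechst-stained cells · Also added – dexamethasone agonist, 1.0 µM final, for 30 min · Incubation – induction 48 h, compound 1 h, agonist 30 min · Read-out – GR-EGFP nuclear translocation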
b-catenin transl: alters nuclear translocation of beta-catenin in HeLa cells. immunofluorescence imaging. nuclear translocation activity, % at 5 µM. hit rate 0.3% among 190,000;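 active means nuclear translocation activity above 50% at 5 µM, with a well cell count of 50 or more; inconclusive means wells under 50 cells across six images, flagged as toxic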;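 further: per-cell ratio of nuclear to cytoplasmic median beta-catenin stain intensity; plate controls were DMSO negative control for no effect and GSK-3 inhibitor IX positive control for full effect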
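System: Human HeLa cells, endogenous beta-catenin | Compound dosing: 5 µM primary, 0.02–20 µM confirmation | Timing: 24 h compound exposure at 37°C, 5% CO2 | Measured by: Fluorescence imaging of beta-catenin antibody stain plus DAPI | Read-out basis: % activation of per-cell nuclear versus cytoplasmic median beta-catenin signal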
Numbers without * were called inactive; i = inactive; ? = inconclusive; / = no result shown; + = active, no number. Rows were chosen to be rich in hits. Some 12% of all compounds tested hit in one or more screens of this group.

SMILES	CHOP inhibitor	MT stabilizer	Autophagy mod	L major viab	Dynein cargo inh	b-catenin transl
N#Cc1nc(-c2ccccc2F)oc1NC1CCCCC1	80.4*	3.4	i	20.1	-0.601	/
CSc1ccccc1C(=O)Nc1ccccc1C(=O)NC(C)C	19.4	2.1	i	2.6	-0.19	-2.3
O=c1[nH]c(-c2ccccc2)cs1	-48.9	6.6	i	-2.3	1.44	-1.8
COC(=O)c1ccc(CSc2nc3ccccc3o2)cc1	44.0	3.2	i	-9.3	-0.737	/
O=C(Cn1ccc2ccccc2c1=O)NCCC(=O)N1CCN(c2cccc(C(F)(F)F)c2)CC1	43.5	1.7	/	-1.9	-0.193	0.3
CCC(C(=O)Nc1ccccc1OC)n1c(C(=O)OC)cc2ccsc21 (centres undefined)	81.2*	5.9	i	29.5	0.977	-1.6
COc1ccc(/C=C/C2=CC(C)(C)NC(=S)N2)cc1	0.2	2.5	i	13.8	0.384	0.8
CN(N)c1nc(-c2ccccc2)nnc1C(F)(F)F	30.0	2.5	i	2.1	0.482	3.1
C(=C\c1ccc2ccccc2n1)/c1ccccc1	70.8*	/	/	/	0.0792	-0.5
Cc1cccc(N2CCN(C(=O)C3(S(=O)(=O)c4ccc(Cl)cc4)CC3)CC2)c1C	36.8	1.8	i	51.6*	-0.473	-1.4
O=C(N/C=C/c1ccccc1)Nc1ccc(Cl)cc1	87.1*	2.1	i	-8.0	-0.293	0.6
COc1ccc(-c2nc3ccccn3c2CN2CCN(c3ccccc3F)CC2)cc1	0.8	2.7	i	85.2*	-0.917	-3.5
CC(=O)N1CCCc2cc(S(=O)(=O)N(CC(C)C)CC(C)C)ccc21	54.0	3.5	i	85.2*	-0.455	0.1
COC(=O)C1=C(C)N(C)C(C)=C(C(=O)OC)C1c1ccc(Cl)cc1	72.5*	2.2	i	-2.8	-0.53	-3.2
Cn1cc(C(=O)Nc2ccc(Cl)cc2)c(C(F)(F)F)n1	-2.6	1.8	+	-3.8	-0.341	0.2
CCOC(=O)c1ccc(NC(=O)c2nc[nH]c2C(=O)N2CCc3ccccc3C2)cc1	72.2*	/	/	/	0.414	1.8
CCOC(=O)CC(N)c1ccc2c(c1)OCO2 (centres undefined)	12.8	2.1	i	-4.6	-0.551	-4.7
CC(C)c1ccc(CNC(=O)CSCC(=O)Nc2ccc3ccccc3c2)cc1	86.0*	1.2	i	3.6	-0.371	3.4
COc1ccc(-c2nc3n(n2)C(c2ccccc2)C2=C(CCCC2=O)N3)cc1OC (centres undefined)	/	4.9	i	2.4	0.269	-1.7
Cc1nonc1OCCNCCNc1ccc([N+](=O)[O-])cc1Cl	0.4	1.7	i	87.1*	1.13	0.1
COc1ccc(CCNC(=O)c2cc(-c3ccncc3)nc3c(Cl)cccc23)cc1OC	12.9	4.1	i	50.6*	-0.399	0.7
CCn1c(=O)c(C(=O)CN2CCN(S(=O)(=O)c3cc(C)ccc3C)CC2)c(N)n(Cc2ccccc2)c1=O	62.6	3.5	i	64.7*	2.34	-2.9
CCN(CC)CCCNC(=S)N(Cc1cccnc1)Cc1cc2cccc(C)c2[nH]c1=O	-8.7	2.1	i	-0.2	0.82	0.2
CSc1ccccc1NC(=O)CN(C)C(C)C(=O)Nc1ccc(C#N)cc1 (centres undefined)	16.6	1.1	i	56.4*	-0.986	-0.6
CCCCC(=O)Nc1nn(C)c2nc3c(C)cccc3cc12	76.3*	3.0	i	-1.5	-0.238	-0.4
SMILES	CHOP inhibitor	MT stabilizer	Autophagy mod	L major viab	Dynein cargo inh	b-catenin transl
CC1=C(C)CC(C(=O)N2CCN(C/C=C/c3ccccc3)CC2)C(C(=O)O)C1 (centres undefined)	-8.1	1.9	i	9.9	-0.628	1.3
N#CC1=C(SCC(=O)Nc2ccccc2)NC(=O)CC1c1ccco1 (centres undefined)	18.4	50.0*	+	-5.1	1.15	/
Cc1cc(C(=O)CN2C(=O)c3ccccc3C2=O)c(C)n1Cc1cccs1	-11.8	3.3	i	-7.2	0.269	-3.8
O=C1CC(C(=O)Nc2ccc(Cl)cc2)S/C(=N\N=C\c2ccco2)N1 (centres undefined)	5.3	/	/	/	-0.307	0.8
CC1CCN(S(=O)(=O)N2CCC(C(=O)NCc3cccs3)CC2)CC1	0.1	4.7	+	-4.0	0.674	-5.2
O=[N+]([O-])c1nn(-c2ccc3c(c2)OCCO3)n(O)c1=NCc1ccc(F)cc1Cl	-32.1	2.6	i	84.7*	-0.544	-1.6
CS(=O)(=O)c1ncc(CO)n1Cc1ccccc1	0.9	6.4	i	-5.8	1.89	-0.6
Cc1cc(C)cc(NC(=S)NC2CC3CCCC(C2)N3CC(C)C)c1 (centres undefined)	1.0	3.4	i	36.5	-0.769	-1.0
O=c1cc(-c2c(F)c(F)c(F)c(F)c2F)oc2ccccc12	29.1	1.8	i	15.7	-0.633	/
Cc1ccc(S(=O)(=O)c2c(C(=O)c3ccccc3)cnc3cc4c(cc23)OCCO4)cc1	3.7	3.9	i	47.7	-0.904	-1.4
Cc1cc(C)n(C(=O)COc2ccccc2[N+](=O)[O-])n1	13.9	/	/	/	0.0469	-2.4
COCCn1c(-c2ccc(-c3ccc([N+](=O)[O-])cc3Br)o2)nc2c1c(=O)[nH]c(=O)n2CC(C)C	18.4	3.1	i	72.6*	-2.28	-2.4
Cc1ccc(C)c(N2CCN(C(=O)c3ccc(Cn4c(=S)[nH]c5ccc(N6CCOCC6)cc5c4=O)cc3)CC2)c1	26.1	2.3	i	98.5*	-0.574	-1.9
CCCN(CCC)CCCNC(=S)Nc1ccc2nc3n(c(=O)c2c1)CCCCC3	30.3	2.8	i	60.8*	-0.382	/
CCOC(=O)c1ccc(-n2ccnc2)c(NC(=O)c2ccc(Cl)cc2)c1	23.8	3.2	i	80.7*	1.14	/
COc1ccc(NC(=S)Nc2ccc(S(N)(=O)=O)cc2)c(OC)c1	11.4	3.7	i	14.5	-0.941	0.5
C=C(C)C1CCC(C)=C1CC(C)(C)/C=N\n1cnnc1 (centres undefined)	30.4	2.3	i	-0.5	0.127	-3.5
CN(c1cccc(NC(=O)CN(c2cccc(Cl)c2)S(=O)(=O)c2ccccc2)c1)S(C)(=O)=O	1.0	6.2	i	22.1	-0.722	-2.2
COc1ccc(CC(=O)NNS(=O)(=O)c2ccc(F)cc2)cc1OC	0.4	2.3	i	15.8	-0.492	-0.4
COc1ccccc1NS(=O)(=O)c1cccc(NC(=O)Nc2ccc(Cl)cc2)c1	9.0	3.3	i	97.2*	0.451	-4.4
Cc1nn(CC#N)c(=O)n1-c1cccc(F)c1	17.2	0.7	i	-2.6	0.252	-1.0
